Series [1] can be described thus: folding enthalpy; higher = less favourable; fluorescence melt of hairpins on a sequencing array, two-state fit. Particulars: sodium 0.088 M. In outline: (§1)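 Hairpins were imaged by Cy3 fluorescence on a sequenced MiSeq flow cell with annealed Cy3 and quencher oligos, in 50 mM Na-HEPES pH 8.0, 25 mM NaCl, in 2.5 °C steps up to 60 °C. Bootstrapped two-state fits of normalised signals gave melting temperature and folding enthalpy. Four replicates were combined by inverse variance, and fitted temperatures were raised by 9.35 °C to match UV melts.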

The nature of series [2]: melting temperature; fluorescence melt of hairpins on a sequencing array, two-state fit, raised by 9.35 °C to match UV melts. Particulars: sodium 0.088 M. In outline:
as §1

Experimental findings from the array DNA melting data of Ke et al. (doi:10.1101/2024.01.08.574731) are described below.

With GATCGATTGGTCGATC ((((((....)))))), in series [1], the folding enthalpy was -37.6 kcal/mol. The Tm in series [2] is 53.2 °C.

As for GCGCGGCGAAAGCCCTGC ((..(((....)))..)), the folding enthalpy in series [1] is -13.5 kcal/mol. The Tm in series [2] amounted to 50.1 °C.

With GTTGTCGAAAGACAAAAC ((((((....)))..))), in series [1], the folding enthalpy is -13.6 kcal/mol. Moreover, the Tm in series [2] amounted to 36.9 °C.

Turning to GGACGCGAAAGCGCTTCC ((((((....)))..))), in series [1], the folding enthalpy was -13.2 kcal/mol. Further, the Tm in series [2] turned out to be 47.5 °C.

In the case of GTGCCAGGAAACTAGCAC ((((.((....)).)))), in series [1], the folding enthalpy is -28.2 kcal/mol. For the same sequence, the Tm in series [2] is 43.2 °C.

Regarding GCCGGCGAAAGCCCTGGC ((((((....)))..))), the folding enthalpy in series [1] was -16.2 kcal/mol. Further, in series [2], the Tm is 56.6 °C.

As to GAAATCCGAAAGGATTC (((.(((....)))))), in series [1], the folding enthalpy was -11.2 kcal/mol. In addition, in series [2], the Tm turned out to be 46.4 °C.

With GCAACATCGAAAGATTGC (((..(((....)))))), in series [1], the folding enthalpy was -19.8 kcal/mol. In addition, the Tm in series [2] is 34.2 °C.

Regarding GGGACCGAAAGGTTCCC ((((((....))).))), in series [1], the folding enthalpy is -26.7 kcal/mol. The Tm in series [2] is 60.4 °C.

With GGGATCGAAAGATCACCC ((((((....)))..))), in series [1], the folding enthalpy is -13.4 kcal/mol. In addition, in series [2], the Tm was 51.1 °C.

In the case of TGTAAGAAATTACA (((((....))))), the folding enthalpy in series [1] is -7.98 kcal/mol. Also, the Tm in series [2] was 20.6 °C.

GTTGATGGAAACATCAGC (.(((((....))))).): the folding enthalpy in series [1] is -25 kcal/mol. For the same sequence, the Tm in series [2] was determined as 46.5 °C.

As for GCGGGCCCCGC ((((...)))), the folding enthalpy in series [1] is -22.2 kcal/mol. The Tm in series [2] was found to be 62.2 °C.

With GCACGTGGAAACACATGC (((.(((....))).))), the folding enthalpy in series [1] is -31.9 kcal/mol. In addition, in series [2], the Tm was 45.1 °C.

On to GTTCACGGAAACGTGGAC ((.((((....)))).)), for which the folding enthalpy in series [1] is -29.2 kcal/mol. Moreover, the Tm in series [2] was 52.8 °C.

Take GCTGCGCGAAAGCTCGGC ((.(.((....)).).)): the folding enthalpy in series [1] is -22.4 kcal/mol. The Tm in series [2] came to 48.3 °C.

On to GATAGAGGAAACCCTATC (((((.(....).))))), for which the folding enthalpy in series [1] was -20.3 kcal/mol. The Tm in series [2] was found to be 30.8 °C.

As for GGATGCGAAAGCACCTCC ((((((....)))..))), in series [1], the folding enthalpy was -14.4 kcal/mol. In addition, the Tm in series [2] amounted to 54.6 °C.

GCTCCCGGAAACGAGAGC ((((.((....)).)))): the folding enthalpy in series [1] is -36.5 kcal/mol. Further, the Tm in series [2] was found to be 49.2 °C.

On to GGTACCGGAAACGGTACC (((((((....))))))), for which the folding enthalpy in series [1] was -30.5 kcal/mol. Besides, the Tm in series [2] was determined as 69 °C.

Turning to GAGAACGAAAGTTCCTC ((((((....))).))), the folding enthalpy in series [1] was -14.2 kcal/mol. Moreover, the Tm in series [2] turned out to be 42.7 °C.

Consider GCTTCCCGAAAGGGCAGC (((.(((....))).))), for which, in series [1], the folding enthalpy was -32.5 kcal/mol. The Tm in series [2] came to 53.3 °C.

Turning to GATCCGCCAGCGGATC ((((((....)))))), the folding enthalpy in series [1] is -44.9 kcal/mol. Further, the Tm in series [2] amounted to 65.2 °C.

On to GGGATCACGAAAGTGCCC (((..(((....)))))), for which the folding enthalpy in series [1] is -15.3 kcal/mol. Also, the Tm in series [2] is 39.3 °C.

In the case of GCCTTGTCGAAAGACGGC (((..(((....)))))), the folding enthalpy in series [1] was -18 kcal/mol. Besides, in series [2], the Tm amounted to 47.8 °C.

On to GATTTCACGAAAGTGATC (((..(((....)))))), for which the folding enthalpy in series [1] is -9.78 kcal/mol. The Tm in series [2] came out at 23.4 °C.

In the case of GGGTTCGGAAACGAGTCC ((..(((....)))..)), in series [1], the folding enthalpy was -25.4 kcal/mol. Moreover, the Tm in series [2] came out at 37.7 °C.

For the sequence GAAGAACCGAAAGGTTTC (((..(((....)))))), in series [1], the folding enthalpy is -11.5 kcal/mol. In addition, the Tm in series [2] came to 33 °C.

In the case of GCGTAGTCACGC ((((....)))), the folding enthalpy in series [1] was -21.2 kcal/mol. For the same sequence, the Tm in series [2] was found to be 51.5 °C.

For GTCTCTCGAAAGAGTGAC (((.(((....))).))), the folding enthalpy in series [1] is -32.6 kcal/mol. For the same sequence, the Tm in series [2] is 49.7 °C.

Turning to GCGAATGGAAACATTTGC ((.((((....)))).)), the folding enthalpy in series [1] was -33.6 kcal/mol. Also, the Tm in series [2] is 49.5 °C.

Regarding GTATACGAAAGTACATAC ((((((....)))..))), the folding enthalpy in series [1] is -10.6 kcal/mol. Further, the Tm in series [2] came out at 21.3 °C.

Turning to GGTTTTGGAAACAAAGCC ((.((((....)))).)), the folding enthalpy in series [1] is -29.1 kcal/mol. Also, the Tm in series [2] was 46 °C.

Turning to GGTCAGGCGAAAGCCACC (((..(((....)))))), the folding enthalpy in series [1] was -11.2 kcal/mol. Moreover, in series [2], the Tm came out at 35.6 °C.

For GATCCTCCGTAGGATC ((((((....)))))), the folding enthalpy in series [1] is -20.4 kcal/mol. Also, the Tm in series [2] was 48.5 °C.

Regarding GGCCCCGAAAGGGCTGCC ((((((....)))..))), in series [1], the folding enthalpy was -15.1 kcal/mol. Also, the Tm in series [2] came to 68.2 °C.

Turning to GGACTCGAAAGAGTTTCC ((((((....)))..))), the folding enthalpy in series [1] was -13.8 kcal/mol. Besides, in series [2], the Tm was 36.8 °C.
